Laboratory results reported in ChEMBL document CHEMBL5346966, “Discovery and Characterization of PROTACs Targeting Tissue Transglutaminase (TG2)” (J Med Chem, 2023).
The source made the active and inactive calls. The calls are words filed in the database; no cut-off is given here.

Tests used:
SK-OV-3 [1] = experiment: Inhibition of cell adhesion to fibronectin in human SK-OV-3 cells at 10 uM incubated for 6 hrs by CCK-8 assay; assay type: functional, cell-based
Outline: (§1)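 Wells coated for 1 h with 10 μg/mL fibronectin in PBS. After PBS wash, attached cells counted by CCK-8 absorbance at […]. n = 3.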

OVCAR-5 [2] = experiment: Cytotoxicity against human OVCAR-5 cells assessed as cell death at 0.1 to 30 uM treated every 6 to 8 hrs for 5 days; assay type: functional, cell-based; details: dose 0.1-30 µM, time 5.0 day
Outline: (§2)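 OVCAR5 and SKOV3 cells in 96-well plates given compound at 0.1, 0.3, 1, 3, 10 or 30 μM, redosed every 6–8 h over 5 days. Viable cells measured by CCK-8 absorbance at […]. n = 3.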

[3] = molecular target: T1, Protein-glutamine gamma-glutamyltransferase (Homo sapiens) (UniProt P21980); experiment: Induction of TG2 degradation in human SK-OV-3 cells assessed as reduction in TG2 level at 10 uM incubated for 6 hrs in presence of VHL-L by Western blot analysis; assay type: cell-based
T1 sequence (whole entry): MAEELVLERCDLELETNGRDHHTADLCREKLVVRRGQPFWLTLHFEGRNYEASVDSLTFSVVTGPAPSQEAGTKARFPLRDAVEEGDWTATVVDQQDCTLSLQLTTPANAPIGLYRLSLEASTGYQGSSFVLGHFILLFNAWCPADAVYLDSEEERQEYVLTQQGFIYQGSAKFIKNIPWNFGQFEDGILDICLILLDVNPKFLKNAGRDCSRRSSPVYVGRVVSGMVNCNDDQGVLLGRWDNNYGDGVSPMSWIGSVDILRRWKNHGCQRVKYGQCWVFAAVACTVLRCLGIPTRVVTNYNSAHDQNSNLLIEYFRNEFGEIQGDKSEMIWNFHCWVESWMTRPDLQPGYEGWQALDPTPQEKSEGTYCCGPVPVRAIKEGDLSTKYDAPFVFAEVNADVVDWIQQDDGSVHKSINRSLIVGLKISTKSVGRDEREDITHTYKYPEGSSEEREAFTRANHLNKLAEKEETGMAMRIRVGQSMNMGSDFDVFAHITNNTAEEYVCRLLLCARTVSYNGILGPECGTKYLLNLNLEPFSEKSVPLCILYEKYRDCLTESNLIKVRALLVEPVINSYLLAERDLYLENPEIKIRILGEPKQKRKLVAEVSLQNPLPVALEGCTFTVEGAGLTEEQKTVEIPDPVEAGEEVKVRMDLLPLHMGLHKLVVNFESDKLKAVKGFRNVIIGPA
Outline: (§3)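 OVCAR5 or SKOV3 cells treated for 6 h with compound at 10 μM plus 10 μM VHL ligand as competitor. TG2 measured by western blot with densitometry against control. n = 3.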

[4] = molecular target: T1, Protein-glutamine gamma-glutamyltransferase (Homo sapiens); experiment: Induction of TG2 degradation in human SK-OV-3 cells assessed as reduction of TG2 level at 10 uM incubated for 6 hrs followed by MG132 addition and measured after 8 hrs by Western blot analysis; assay type: cell-based; details: time 14.0 hrs
Outline: (§4)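 Proteasome dependence checked in OVCAR5 or SKOV3 cells: compound at 10 μM for 6 h, with MG132 at 20 μM for 8 h. TG2 measured by western blot, and band intensity expressed relative to DMSO control. n = 3.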

[5] = molecular target: T1, Protein-glutamine gamma-glutamyltransferase (Homo sapiens); experiment: Induction of TG2 degradation in human SK-OV-3 cells assessed as maximal degradation at 10 to 30 uM measured after 6 hrs by Western blot analysis; assay type: cell-based; details: dose 10-30 µM
Outline: (§5)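 SKOV3 cells treated with 0.1, 0.3, 1, 3, 10 or 30 μM for 0, 2, 6, 12 and 24 h. TG2 measured by western blot of RIPA lysates with GAPDH reprobe after stripping, followed by densitometry. n = 3 experimental replicates.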

SK-OV-3 [6] = experiment: Inhibition of cell migration in human SK-OV-3 cells at 10 uM incubated for 18 hrs by crystal violet staining based transwell migration assay; assay type: functional
Outline: (§6)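 Transwell migration through 8 μm pores: 15,000 OVCAR5 or SKOV3 cells in serum-free medium with compound or control in upper chamber, 10% serum below. After 18 h, migrated cells fixed in 4% PFA, stained with crystal violet and counted at 40×. n = 3.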

[7] = molecular target: T1, Protein-glutamine gamma-glutamyltransferase (Homo sapiens); experiment: Induction of TG2 degradation in human OVCAR-5 cells assessed as reduction in TG2 level at 10 uM incubated for 6 hrs in presence of VHL-L by Western blot analysis; assay type: cell-based; outline: as §3
[8] = molecular target: T1, Protein-glutamine gamma-glutamyltransferase (Homo sapiens); experiment: Induction of TG2 degradation in human OVCAR-5 cells assessed as reduction in TG2 level at 10 uM incubated for 6 hrs followed by MG132 addition and measured after 8 hrs by Western blot analysis; assay type: cell-based; details: time 14.0 hrs; outline: as §4
OVCAR-5 [9] = experiment: Inhibition of cell adhesion to fibronectin in human OVCAR-5 cells at 10 uM incubated for 6 hrs by CCK-8 assay; assay type: functional, cell-based; outline: as §1
OVCAR-5 [10] = experiment: Inhibition of cell migration in human OVCAR-5 cells at 10 uM incubated for 18 hrs by crystal violet staining based transwell migration assay; assay type: functional; outline: as §6
[11] = molecular target: T1, Protein-glutamine gamma-glutamyltransferase (Homo sapiens); experiment: Induction of TG2 degradation in human OVCAR-5 cells assessed as reduction in TG2 level at 0.1 to 10 uM measured after 24 hrs by Western blot analysis; assay type: cell-based; details: dose 0.1-10 µM
Outline: (§7)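 Cells on 6 cm dishes treated for 6 or 24 h; OVCAR5 at 0.1, 1 and 10 μM, SKOV3 at 1 and 10 μM; DMSO control. RIPA lysates quantified by Bradford, then western blot with anti-TG2 and GAPDH antibodies (1:1000, overnight 4 °C). Bands quantified by densitometry; n = 3.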

SK-OV-3 [12] = experiment: Cytotoxicity against human SK-OV-3 cells assessed as cell death at 0.1 to 30 uM treated every 6 to 8 hrs for 5 days by CCK-8 assay; assay type: functional, cell-based; details: dose 0.1-30 µM, time 5.0 day; outline: as §2
[13] = molecular target: T1, Protein-glutamine gamma-glutamyltransferase (Homo sapiens); experiment: Induction of TG2 degradation in human OVCAR-5 cells assessed as reduction in TG2 level measured within 6 hrs by Western blot analysis; assay type: cell-based; details: dose 0.1-10 µM
[14] = molecular target: T1, Protein-glutamine gamma-glutamyltransferase (Homo sapiens); experiment: Induction of TG2 degradation in human SK-OV-3 cells assessed as reduction in TG2 level measured after 2 to 12 hrs by Western blot analysis; assay type: cell-based; details: dose 0.1-30 µM, time 2-12 hrs; outline: as §5
[15] = molecular target: T1, Protein-glutamine gamma-glutamyltransferase (Homo sapiens); experiment: Induction of TG2 degradation in human SK-OV-3 cells assessed as reduction in TG2 level at 0.1 to 10 uM measured after 24 hrs by Western blot analysis; assay type: cell-based; details: dose 0.1-10 µM
SK-OV-3 [16] = experiment: Inhibition of cell migration in human SK-OV-3 cells at 10 uM incubated for 18 hrs by crystal violet staining based wound healing assay; assay type: functional
[17] = molecular target: T1, Protein-glutamine gamma-glutamyltransferase (Homo sapiens); experiment: Induction of TG2 degradation in human OVCAR-5 cells assessed as reduction of TG2 level treated every 6 to 8 hrs for 24 hrs by Western blot analysis; assay type: cell-based; details: dose 1-10 µM
Outline: (§8)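 OVCAR5 or SKOV3 cells given compound at 1 or 10 μM, redosed every 6–8 h over 24 h. TG2 measured at 24 h by western blot of RIPA lysates.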

[18] = molecular target: T1, Protein-glutamine gamma-glutamyltransferase (Homo sapiens); experiment: Induction of TG2 degradation in human SK-OV-3 cells assessed as reduction in TG2 level at 0.1 to 30 uM by Western blot analysis; assay type: cell-based; details: dose 0.1-30 µM, time 2-12 hrs, TDE = time-dependent effect; outline: as §5
[19] = molecular target: T1, Protein-glutamine gamma-glutamyltransferase (Homo sapiens); experiment: Induction of TG2 degradation in human OVCAR-5 cells assessed as reduction of TG2 level at 1 to 10 uM measured after 24 hrs by Western blot analysis; details: dose 1-10 µM
[20] = molecular target: T1, Protein-glutamine gamma-glutamyltransferase (Homo sapiens); experiment: Induction of TG2 degradation in human SK-OV-3 cells assessed as reduction of TG2 level treated every 6 to 8 hrs for 24 hrs by Western blot analysis; assay type: cell-based; details: dose 1-10 µM; outline: as §8
[21] = molecular target: T1, Protein-glutamine gamma-glutamyltransferase (Homo sapiens); experiment: Induction of TG2 degradation in human SK-OV-3 cells assessed as reduction in TG2 level measured within 6 hrs by Western blot analysis; assay type: cell-based; details: dose 0.1-10 µM
[22] = molecular target: T1, Protein-glutamine gamma-glutamyltransferase (Homo sapiens); experiment: Potency index, ratio of MT4 KD to test compound KD for binding affinity to TG2 (unknown origin) assessed as dissociation constant at 30 degree C by isothermal titration calorimetry
OVCAR-5 [23] = experiment: Inhibition of cell migration in human OVCAR-5 cells at 10 uM incubated for 18 hrs by crystal violet staining based wound healing assay; assay type: functional
[24] = molecular target: T1, Protein-glutamine gamma-glutamyltransferase (Homo sapiens); experiment: Induction of TG2 degradation in human SK-OV-3 cells assessed as reduction of TG2 level at 1 to 10 uM measured after 12 hrs by Western blot analysis; assay type: cell-based; details: dose 1-10 µM, time 24.0 hrs, in the assay text read “24 hrs” for “12 hrs”; outline: as §5
[25] = molecular target: T2, Protein-glutamine gamma-glutamyltransferase (Homo sapiens, UniProt P21980); experiment: Binding affinity to TG2 (unknown origin) assessed as dissociation constant at 30 degree C by isothermal titration calorimetry
T2 sequence (P21980 whole entry): T1 sequence (whole entry)

[26] = molecular target: T1, Protein-glutamine gamma-glutamyltransferase (Homo sapiens); experiment: Induction of TG2 degradation in human OVCAR-5 cells assessed as reduction in TG2 level at 0.1 to 10 uM measured after 6 hrs by Western blot analysis; assay type: cell-based; details: dose 0.1-10 µM; outline: as §7
[27] = molecular target: T1, Protein-glutamine gamma-glutamyltransferase (Homo sapiens); experiment: Induction of TG2 degradation in human SK-OV-3 cells assessed as reduction in TG2 level at 0.1 to 10 uM measured after 6 hrs by Western blot analysis; assay type: cell-based; details: dose 0.1-10 µM

Row | Activity [3] | Activity [4] | Activity [5] | Activity [7] | Activity [8] | Activity [11] | Activity [13] | Activity [14] | Activity [15] | Activity [17] | Activity [18] | Activity [19] | Structure (SMILES) | inhibition (SK-OV-3 [1]) | Activity (OVCAR-5 [2]) | inhibition (SK-OV-3 [6]) | inhibition (OVCAR-5 [9]) | inhibition (OVCAR-5 [10]) | Activity (SK-OV-3 [12]) | inhibition (SK-OV-3 [16]) | inhibition (OVCAR-5 [23]) | other results
1 | inactive | inactive | Active | inactive | inactive | inactive | Dose-Dependent Effect | Dose-Dependent Effect | inactive | Active | Tde | inactive | Cc1cc(N(C)CCOCCC(=O)N[C@H](C(=O)N2C[C@H](O)C[C@H]2C(=O)NCc2ccc(-c3scnc3C)cc2)C(C)(C)C)nc(Nc2ccc(NC(=O)Cc3ccccc3)cc2)n1 | Active | inactive | Active | Active | Active | inactive | Active | Active | Activity [20]: Active; Activity [21]: Dose-Dependent Effect; Ratio [22]: > 12.8; Activity [24]: inactive; Kd [25]: > 100 µM
2 |  |  |  |  |  |  |  |  |  |  |  |  | Cc1cc(N(C)CCOCCC(=O)N[C@H](C(=O)N2C[C@@H](O)C[C@H]2C(=O)NCc2ccc(-c3scnc3C)cc2)C(C)(C)C)nc(Nc2ccc(NC(=O)Cc3ccccc3)cc2)n1 | inactive |  | inactive | inactive | inactive |  | inactive | inactive | Activity [26]: inactive; Activity [27]: inactive
3 | inactive | inactive | Active | inactive | inactive | inactive | Dose-Dependent Effect | Dose-Dependent Effect | inactive | Active | Tde | inactive | Cc1cc(N(C)CCOCCOCCOCCOCCOCCC(=O)N[C@H](C(=O)N2C[C@H](O)C[C@H]2C(=O)NCc2ccc(-c3scnc3C)cc2)C(C)(C)C)nc(Nc2ccc(NC(=O)Cc3ccccc3)cc2)n1 | Active | inactive | Active | Active | Active | inactive | Active | Active | Activity [20]: Active; Activity [21]: Dose-Dependent Effect; Ratio [22]: 8.8; Activity [24]: inactive
4 |  |  |  |  |  |  |  |  |  |  |  |  | Cc1cc(N(C)CCOCCOCCOCCOCCOCCC(=O)N[C@H](C(=O)N2C[C@@H](O)C[C@H]2C(=O)NCc2ccc(-c3scnc3C)cc2)C(C)(C)C)nc(Nc2ccc(NC(=O)Cc3ccccc3)cc2)n1 | inactive |  | inactive | inactive | inactive |  | inactive | inactive | Activity [26]: inactive; Activity [27]: inactive
